This is an account of results in ChEMBL document CHEMBL4732055, “Discovery of fast-acting dual-stage antimalarial agents by profiling pyridylvinylquinoline chemical space via copper catalyzed azide-alkyne cycloadditions” (Eur J Med Chem, 2021).

Data set [1] concerns Plasmodium falciparum. The experiment in a line: Antiplasmodial activity against chloroquine-resistant Plasmodium falciparum Dd2 infected in erythrocytes assessed as reduction in parasite growth after 72 hrs by SYBR green I staining based fluorescence assay. The class given is functional, organism-based. The conditions noted are these: Dd2, Erythrocyte. The procedure, abridged: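 Asexual P. falciparum cultures at 1% parasitemia and 1% hematocrit, given serial dilutions in DMSO (0.1% maximum), were incubated 72 h at 37 °C in 5% CO2. Plates were frozen, thawed and lysed with Tris/saponin/EDTA/Triton X-100 buffer containing SYBR Green I, then kept 1 h dark at room temperature. Fluorescence was read at 485 excitation/530 emission. EC50 came from non-linear dose-response curves.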

Data set [2] has as its system Plasmodium falciparum. Kind of data set: Antiplasmodial activity against chloroquine-sensitive Plasmodium falciparum 3D7 infected in erythrocytes assessed as reduction in parasite growth after 72 hrs by SYBR green I staining based fluorescence assay. Type of data set: functional, organism-based. The conditions noted are these: 3D7, Erythrocyte. In a few lines:
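Compound dilutions in DMSO (max 0.1% DMSO) added to P. falciparum culture at 1% parasitemia, 1% hematocrit; 72 h at 37 °C, 5% CO2. Plates frozen, thawed, lysed with buffer containing saponin, Triton X-100, EDTA and SYBR Green I; 1 h dark at room temperature; fluorescence ex 485/em 530. EC50 from non-linear dose-response curves.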

The next data set concerns HepG2. Kind of data set: Cytotoxicity against human HepG2 cells assessed as reduction in cell viability after 48 hrs by MTS assay. Type of data set: cell-based. The conditions noted are these: HepG2, 48 h. In a few lines: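 HepG2 cells seeded at 2250 per well, grown 24 h at 37 °C, 5% CO2. Serial compound dilutions starting at 25 μM added for a further 48 h. MTS reagent added for 3 h at 37 °C; viability read as absorbance at 490 nm.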

Data set [3] concerns Hemozoin. Kind of data set: Inhibition of beta-hematin formation at 12.5 to 200 uM after 16 hrs by inverted microscopic analysis. The conditions noted are these: dose 12.5-200 µM.
A short description of data set [4]: Stability in mouse liver microsomes assessed as parent compound remaining at 1 uM after 15 mins in presence of NADPH regenerating system by LC/MS analysis. Type of data set: ADME, Microsome. The conditions noted are these: read-out: Stabilty. The procedure, abridged: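 Compound at 1 μM final (from 25 μM DMSO stock) with 0.5 mg/mL mouse liver microsomes, NADPH-regenerating system (1.3 mM NADP, 3.3 mM glucose 6-phosphate, 3.3 mM MgCl2, 0.4 U/mL G6PDH) in 0.1 M potassium phosphate pH 7.4, 37 °C with shaking. Aliquots quenched in cold acetonitrile, centrifuged, quantified by LC/MS as percent parent remaining relative to T = 0; CLint and t1/2 reported.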
In general terms: Liver microsomes are a subcellular fraction often used to study metabolism.

Data set [5] concerns Plasmodium falciparum. Kind of data set: Antimalarial activity against Plasmodium falciparum RKL9 gametocytes incubated for 48 hrs by Giemsa staining based assay. The class given is functional, organism-based. The conditions noted are these: RKL9, 48 h.
Data set [6] concerns Plasmodium falciparum. The experiment in a line: Parasiticidal activity against chloroquine-resistant Plasmodium falciparum Dd2 infected in erythrocytes assessed as reduction in parasitemia at 6.6 nM incubated for 6 to 12 hrs followed by compound washout and then incubated for 96 hrs by Giemsa staining based microscopic analysis. To be noted: time 6-12 hrs. Type of data set: functional, organism-based.

The subject of data set [7] is Plasmodium falciparum. Kind of data set: Antiplasmodial activity against synchronized chloroquine-resistant Plasmodium falciparum Dd2 assessed as prevention of parasite cell cycle progression at 5 times of EC50 treated with compound at 6 to 30 hrs post invasion and measured after 12 hrs by Giemsa staining-based microscopic analysis. Type of data set: functional, organism-based. In a few lines:
(§1)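 Samples taken at 12 h intervals were made into Giemsa-stained thin smears and scored by microscopy for intraerythrocytic stage and development, against untreated control cultures.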

Data set [8] relates to Plasmodium falciparum. The experiment in a line: Antiplasmodial activity against synchronized chloroquine-resistant Plasmodium falciparum Dd2 assessed as effect on schizont maturation and reinvasion of merozoite at 5 times of EC50 treated with compound at 42 hrs post invasion and measured after 12 hrs by Giemsa staining-based microscopic analysis. The class given is functional, organism-based. The procedure, abridged:
as §1

The subject of data set [9] is Plasmodium falciparum. The experiment in a line: Antiplasmodial activity against synchronized chloroquine-resistant Plasmodium falciparum Dd2 assessed as morphological changes at 5 times of EC50 treated with compound at 6 hrs post invasion and measured after 12 hrs by Giemsa staining-based microscopic analysis. Type of data set: functional, organism-based. In a few lines: as §1

For data set [10], the system named is Plasmodium falciparum. Kind of data set: Antiplasmodial activity against synchronized chloroquine-resistant Plasmodium falciparum Dd2 assessed as reduction in DNA content at 5 times of EC50 treated with compound at 6 to 30 hrs post invasion measured after 12 hrs by YOYO-1 staining-based flow cytometric analysis. Type of data set: functional, organism-based. In general terms: Flow cytometry measures light scatter and fluorescence of single cells or particles in a stream.

The subject of data set [11] is Plasmodium falciparum. The experiment in a line: Antiplasmodial activity against synchronized chloroquine-resistant Plasmodium falciparum Dd2 assessed as reduction in DNA content at 5 times of EC50 treated with compound at 42 hrs post invasion measured after 12 hrs by YOYO-1 staining-based flow cytometric analysis. The class given is functional, organism-based.
Data set [12] relates to Plasmodium falciparum. The experiment in a line: Antiplasmodial activity against synchronized chloroquine-resistant Plasmodium falciparum Dd2 assessed as appearance of large vacuoles at 5 times of EC50 treated with compound at 6 to 42 hrs post invasion and measured after 12 hrs by Giemsa staining-based microscopic analysis. The class given is functional, organism-based. In a few lines: as §1

In data set [13] the test system is Plasmodium falciparum. Kind of data set: Parasiticidal activity against chloroquine-resistant Plasmodium falciparum Dd2 infected in erythrocytes assessed as reduction in parasitemia at 5 times of EC50 incubated for 6 to 12 hrs followed by compound washout and then incubated for 96 hrs by Giemsa staining based microscopic analysis. Type of data set: functional, organism-based. To be noted: time 6-12 hrs.

The test system of data set [14] is Plasmodium falciparum. The experiment in a line: Antiplasmodial activity against early stage (II/III) gametocytes of Plasmodium falciparum 3D7 harboring luc7 incubated for 72 hrs by ONE-Glo luciferase assay. The class given is functional, organism-based. The conditions noted are these: 3D7, 72 h. The procedure, abridged:
(§2)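 Gametocytes of the 3D7 luc7 line were induced by nutrient starvation and cleared of asexual parasites with heparin-treated medium. Stage II-III or IV-V gametocytes were Percoll-purified, and 50,000 per well were exposed 72 h to a 19-point gradient (0.038 nM to 10 μM). Read-out was ONE-Glo luciferase after 5 min with reagent. EC50 came from four-parameter variable-slope nonlinear regression.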

The test system of data set [15] is Plasmodium falciparum. The experiment in a line: Antiplasmodial activity against late stage (IV/V) gametocytes of Plasmodium falciparum 3D7 harboring luc7 incubated for 72 hrs by ONE-Glo luciferase assay. Type of data set: functional, organism-based. To be noted: 3D7, 72 h. The procedure, abridged: as §2
For data set [16], the system named is Hemozoin. Kind of data set: Inhibition of beta-hematin formation after 16 hrs by inverted microscopic analysis.
Data set [17] concerns Plasmodium falciparum. The experiment in a line: Parasiticidal activity against chloroquine-resistant Plasmodium falciparum Dd2 infected in erythrocytes assessed as reduction in parasitemia at 50 nM incubated for 24 to 48 hrs followed by compound washout and then incubated for 96 hrs by Giemsa staining based microscopic analysis. The class given is functional, organism-based. To be noted: time 24-48 hrs.

Activity calls are given as the source filed them. The calls are words filed in the database; no cut-off is given here.

For the compound `Clc1ccc2nc(/C=C/c3ccncc3)cc(-n3cc(CN4CCCCC4)nn3)c2c1`, the EC50 (as a rule, the concentration that produces a half-maximal response) with Plasmodium falciparum [1] turned out to be 1240 nM.

As to `O=C1S/C(=C\c2ccccc2)C(=O)N1Cc1cn(CCCCNc2cc(/C=C/c3ccncc3)nc3ccc(Cl)cc23)nn1`, the EC50 with Plasmodium falciparum [1] was 600 nM; with Plasmodium falciparum [2] it was 330 nM; in the data set on HepG2, > 25 µM.

In the case of `CCN(CC)CCCC(C)Nc1ccnc2cc(Cl)ccc12` (stereo unspecified), in the data set with Hemozoin [3], the inhibition result is “Active”.

For `OCCN1CCN(Cc2cn(CCNc3cc(/C=C/c4ccncc4)nc4ccc(Cl)cc34)nn2)CC1`, the EC50 in the data set on Plasmodium falciparum [1] was 4270 nM.

Regarding `Clc1ccc2nc(/C=C/c3ccncc3)cc(NCCCCn3cc(Cn4cccn4)nn3)c2c1`, the EC50 with Plasmodium falciparum [1] was found to be 350 nM; in the data set on Plasmodium falciparum [2] it was 280 nM; in the data set on HepG2, 21.2 µM. Also, in data set [4], the remaining at 0.25 h, 1 µM is < 50%.

`Clc1ccc2nc(/C=C/c3ccncc3)cc(NCCCCn3cc(CN4CCCC4)nn3)c2c1`: the EC50 in the data set with Plasmodium falciparum [1] was 690 nM; in the data set with Plasmodium falciparum [2], 520 nM; in the data set on HepG2, > 25 µM.

In the case of `CCN(CC)Cc1cn(-c2cc(/C=C/c3ccncc3)nc3ccc(Cl)cc23)nn1`, the EC50 with Plasmodium falciparum [1] was 1320 nM.

On to `OCCN1CCN(Cc2cn(-c3cc(/C=C/c4ccncc4)nc4ccc(Cl)cc34)nn2)CC1`, for which, in the data set on Plasmodium falciparum [1], the EC50 was found to be 1660 nM.

Consider `O=C(Cn1cc(COc2ccc(Br)cc2)nn1)NCCNc1ccnc2cc(Cl)ccc12`, for which the IC50 (usually the concentration at which inhibition is half-maximal) with Plasmodium falciparum [5] turned out to be 8.5 µM.

With `O=C1S/C(=C\c2ccccc2)C(=O)N1Cc1cn(CCNc2cc(/C=C/c3ccncc3)nc3ccc(Cl)cc23)nn1`, the EC50 amounted to 240 nM in the data set with Plasmodium falciparum [1], 440 nM with Plasmodium falciparum [2] and 5.73 µM with HepG2. In data set [4], the remaining at 0.25 h, 1 µM was < 50%.

Regarding `Clc1ccc2nc(/C=C/c3ccncc3)cc(-n3cc(CN4CCOCC4)nn3)c2c1`, the EC50 in the data set with Plasmodium falciparum [1] was > 10000 nM.

In the case of `Clc1ccc2nc(/C=C/c3ccncc3)cc(NCCn3cc(CN4CCOCC4)nn3)c2c1`, in the data set on Plasmodium falciparum [1], the EC50 was determined as 1850 nM.

On to `OCCN1CCN(Cc2cn(CCCCNc3cc(/C=C/c4ccncc4)nc4ccc(Cl)cc34)nn2)CC1`, for which the EC50 in the data set on Plasmodium falciparum [1] was 670 nM; in the data set with Plasmodium falciparum [2], 640 nM; in the data set with HepG2, > 25 µM.

As for `O=C1C(O)=C([C@H]2CC[C@H](c3ccc(Cl)cc3)CC2)C(=O)c2ccccc21`, the result with Plasmodium falciparum [6] was Active.

`CCN(CC)Cc1cn(CCNc2cc(/C=C/c3ccncc3)nc3ccc(Cl)cc23)nn1`: the 50% effective concentration (EC50) in the data set on Plasmodium falciparum [1] was 1320 nM.

For the compound `CN1CCN(Cc2cn(CCCCNc3cc(/C=C/c4ccncc4)nc4ccc(Cl)cc34)nn2)CC1`, the EC50 with Plasmodium falciparum [1] is 160 nM; in the data set with Plasmodium falciparum [2] it was 160 nM; in the data set with HepG2, 15.8 µM. The remaining at 0.25 h, 1 µM in data set [4] was < 50%.

For the compound `Clc1ccc2nc(/C=C/c3ccncc3)cc(NCCCCn3cc(CN4CCCCC4)nn3)c2c1`, the EC50 in the data set on Plasmodium falciparum [1] is 40 nM; in the data set on Plasmodium falciparum [2], 70 nM; with HepG2 it was 5.49 µM; in the data set on Plasmodium falciparum [14], 950 nM; in the data set with Plasmodium falciparum [15] it was 890 nM. Also, the remaining at 0.25 h, 1 µM in data set [4] is < 50%. Also, the result in the data set with Plasmodium falciparum [7], with Plasmodium falciparum [10], in the data set with Plasmodium falciparum [12] and in the data set on Plasmodium falciparum [13] was Active. Moreover, the outcome in the data set with Plasmodium falciparum [8], in the data set with Plasmodium falciparum [9] and in the data set on Plasmodium falciparum [11] was inactive. The inhibition result with Hemozoin [16] was “Dose-dependent effect”.

In the case of `CN1CCN(Cc2cn(CCNc3cc(/C=C/c4ccncc4)nc4ccc(Cl)cc34)nn2)CC1`, the EC50 in the data set with Plasmodium falciparum [1] was > 10000 nM.

As for `O=C1c2ccccc2C(=O)N1Cc1cn(CCNc2cc(/C=C/c3ccncc3)nc3ccc(Cl)cc23)nn1`, the EC50 with Plasmodium falciparum [1] is 1070 nM.

As for `O=C1c2ccccc2C(=O)N1Cc1cn(CCCCNc2cc(/C=C/c3ccncc3)nc3ccc(Cl)cc23)nn1`, the EC50 in the data set with Plasmodium falciparum [1] stood at 1000 nM.

On to `Clc1ccc2nc(/C=C/c3ccncc3)cc(NCCn3cc(CN4CCCCC4)nn3)c2c1`, for which the EC50 came out at 550 nM with Plasmodium falciparum [1], 470 nM with Plasmodium falciparum [2] and 13.5 µM in the data set on HepG2.

As for `O=C1c2ccccc2C(=O)N1Cc1cn(-c2cc(/C=C/c3ccncc3)nc3ccc(Cl)cc23)nn1`, the EC50 in the data set on Plasmodium falciparum [1] came to 8790 nM.

Consider `Clc1ccc2nc(/C=C/c3ccncc3)cc(NCCn3cc(CN4CCCC4)nn3)c2c1`, for which the EC50 in the data set with Plasmodium falciparum [1] amounted to 2960 nM.

Regarding `C[C@H]1[C@@H](O)O[C@@H]2O[C@@]3(C)CC[C@H]4[C@H](C)CC[C@@H]1[C@@]24OO3`, the result in the data set on Plasmodium falciparum [17] was Active.

With `Clc1ccc2nc(/C=C/c3ccncc3)cc(NCCCCn3cc(CN4CCOCC4)nn3)c2c1`, the values for the EC50 in the data set with Plasmodium falciparum [1], with Plasmodium falciparum [2] and in the data set with HepG2 were 170 nM, 230 nM and > 25 µM, respectively. Also, in data set [4], the remaining at 0.25 h, 1 µM is < 50%.

`CN1CCN(Cc2cn(-c3cc(/C=C/c4ccncc4)nc4ccc(Cl)cc34)nn2)CC1`: in the data set on Plasmodium falciparum [1], the EC50 was > 10000 nM.

As for `Clc1ccc2nc(/C=C/c3ccncc3)cc(NCCn3cc(Cn4cccn4)nn3)c2c1`, in the data set with Plasmodium falciparum [1], the EC50 came to 1180 nM.

On to `Clc1ccc2nc(/C=C/c3ccncc3)cc(-n3cc(CN4CCCC4)nn3)c2c1`, for which the EC50 in the data set on Plasmodium falciparum [1] worked out at 1650 nM.
